In brackets after ≈: the same amount, converted by molar mass.
How the values were obtained:
Streptococcus pyogenes [1] = experiment: In vitro antibacterial activity of compound against Streptococcus pyogenes C 203 SKF 13400; format: functional
In short: (§1)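 Streptococcal MICs were run by twofold microdilution in Todd-Hewitt broth over 128-0.0001 µg/mL. Inoculum was 10^4 cfu/mL, with incubation at 37 °C for 18-24 h.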

Mycobacterium avium [2] = experiment: Minimum inhibitory concentration of compound against 20 Mycobacterium avium complex (MAC) clinical isolates
Haemophilus influenzae = experiment: In vitro antibacterial activity of compound against Haemophilus influenzae ATCC 19418; format: functional
Pseudomonas aeruginosa = experiment: In vitro antibacterial activity of compound against Pseudomonas aeruginosa ATCC 10145; format: functional
In short: (§2)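 Twofold microdilution MIC in Iso-Sensitest broth over 128-0.0001 µg/mL. Inoculum was 10^4 cfu/mL, with incubation at 37 °C for 18-24 h.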

Enterococcus faecalis = experiment: In vitro antibacterial activity of compound against Streptococcus faecalis ATCC 7080.; format: functional; in short: as §2
Neisseria gonorrhoeae = experiment: In vitro antibacterial activity of compound against Neisseria gonorrhoeae ISM 68/126; format: functional
Staphylococcus aureus [3] = experiment: In vitro antibacterial activity of compound against Staphylococcus aureus Tour L 165; format: functional; in short: as §2
Escherichia coli = experiment: In vitro antibacterial activity of compound against Escherichia coli SKF 12140; format: functional
Streptococcus pyogenes [4] = experiment: Minimum inhibitory concentration of compound against Streptococcus pyogenus septicemia in the mouse; format: functional
Proteus vulgaris = experiment: In vitro antibacterial activity of compound against Proteus vulgaris X19H ATCC 881; format: functional
Mycobacterium avium [5] = experiment: 90% inhibition of the 20 Mycobacterium avium complex (MAC) clinical isolates
Klebsiella pneumoniae = experiment: In vitro antibacterial activity of compound against Klebsiella pneumoniae ISM; format: functional
[6] = test system: Staphylococcus epidermidis; experiment: In vitro antibacterial activity of compound against Staphylococcus epidermidis ATCC 12228; format: functional; in short: as §2
[7] = test system: Mycobacterium tuberculosis; experiment: In vitro antibacterial activity of compound against Mycobacterium tuberculosis H37Rv ATCC 9660; format: functional
Streptococcus pyogenes [8] = experiment: Inhibitory concentration of compound against Streptococcus pyogenus septicemia in the mouse, administarted in OS route; format: functional
In short: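 Male and female CD1 mice (18-22 g) were infected ip with S. pyogenes C203, with the challenge set so untreated mice died within 48 h. Groups of five received a single treatment immediately after infection. ED50 was calculated from the percentage surviving at each dose on day 10.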

Mycobacterium avium [9] = experiment: 50% inhibition of the 20 Mycobacterium (MAC) avium complex clinical isolates; format: functional
In short: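 Agar-dilution MICs, 2-fold dilutions over 128-0.0001 μg/mL, on Middlebrook 7H10 agar with 2% glycerol and 10% OADC. Organisms from Loevenstein-Jensen slants were grown in 7H9 broth with 0.5% Tween and 10% OADC, adjusted to McFarland no. 1, and spotted with a multipoint inoculator. Plates were sealed and incubated at 22, 30 or 37 °C for 4-20 days depending on strain.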

Streptococcus pneumoniae = experiment: In vitro antibacterial activity of compound against Streptococcus pneumoniae UC 41; format: functional; in short: as §1
Staphylococcus aureus [10] = experiment: Activity in the murine model (subcutaneous route) of Staphylococcus aureus tour septicemia; format: functional; conditions: sc
In short: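 Male and female CD1 mice (18-22 g) were infected ip with S. aureus Tour. The challenge was set so untreated mice died within 48 h. Groups were five mice, dosed once daily for 3 days starting immediately after infection. ED50 was calculated on day 10 from the percentage surviving at each dose.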

## CCNc1nc2c(s1)c1c(O)c3c(O)c(C)c4c(c32)C(=O)C(C)(O/C=C/C(OC)C(C)C(OC(C)=O)C(C)C(O)C(C)C(O)C(C)/C=C/C=C(/C)C(=O)N1)O4 (stereo not given)
Streptococcus pyogenes [1]
  MIC: 0.063 µg/mL (≈ 0.0806 µM)
Mycobacterium avium [2]
  MIC: 8 µg/mL (≈ 10.2 µM)
Haemophilus influenzae
  MIC: 0.125 µg/mL (≈ 0.16 µM)
Pseudomonas aeruginosa
  MIC: 4 µg/mL (≈ 5.12 µM)
Enterococcus faecalis
  MIC: 1 µg/mL (≈ 1.28 µM)
Neisseria gonorrhoeae
  MIC: 0.125 µg/mL (≈ 0.16 µM)
Staphylococcus aureus [3]
  MIC: 0.063 µg/mL (≈ 0.0806 µM)
Escherichia coli
  MIC: 16 µg/mL (≈ 20.5 µM)
Streptococcus pyogenes [4]
  MIC: 0.063 µg/mL (≈ 0.0806 µM)
Proteus vulgaris
  MIC: 8 µg/mL (≈ 10.2 µM)
Mycobacterium avium [5]
  MIC90: 64 µg/mL (≈ 81.8 µM)
Klebsiella pneumoniae
  MIC: 32 µg/mL (≈ 40.9 µM)
[6]
  MIC: 0.032 µg/mL (≈ 0.0409 µM)
[7]
  MIC: 0.125 µg/mL (≈ 0.16 µM)
Streptococcus pyogenes [8]
  ED50: > 4 mg/kg
Mycobacterium avium [9]
  MIC50: 32 µg/mL (≈ 40.9 µM)
Streptococcus pneumoniae
  MIC: 0.063 µg/mL (≈ 0.0806 µM)

## COC1/C=C/OC2(C)Oc3c(C)c(O)c4c(O)c(c5sc(N6CCN(C)CC6)nc5c4c3C2=O)NC(=O)/C(C)=C\C=C\C(C)C(O)C(C)C(O)C(C)C(O)C1C (stereo not given)
Staphylococcus aureus [10]
  ED50: 10 mg/kg
Streptococcus pyogenes [1]
  MIC: 0.063 µg/mL (≈ 0.0792 µM)
Haemophilus influenzae
  MIC: 0.125 µg/mL (≈ 0.157 µM)
Pseudomonas aeruginosa
  MIC: 16 µg/mL (≈ 20.1 µM)
Enterococcus faecalis
  MIC: 1 µg/mL (≈ 1.26 µM)
Neisseria gonorrhoeae
  MIC: 1 µg/mL (≈ 1.26 µM)
Staphylococcus aureus [3]
  MIC: 0.008 µg/mL (≈ 0.0101 µM)
Escherichia coli
  MIC: 8 µg/mL (≈ 10.1 µM)
Proteus vulgaris
  MIC: 8 µg/mL (≈ 10.1 µM)
Klebsiella pneumoniae
  MIC: 16 µg/mL (≈ 20.1 µM)
[6]
  MIC: 0.125 µg/mL (≈ 0.157 µM)
[7]
  MIC: 1 µg/mL (≈ 1.26 µM)
Streptococcus pneumoniae
  MIC: 0.063 µg/mL (≈ 0.0792 µM)

Source: ChEMBL document CHEMBL1124774, “Synthesis and biological activity of some derivatives of rifamycin P” (1990)
